Broadly, the MIC is the lowest concentration that inhibits growth of the organism.

From ChEMBL document CHEMBL1137670, “First occurrence of an IMP metallo-beta-lactamase in Aeromonas caviae: IMP-19 in an isolate from France” (2007) come the findings set out here.

Format in all cases: functional
For assay [1], the system named is Aeromonas caviae. In words: Antimicrobial activity against Aeromonas caviae A324R by disk diffusion method. A digest of the protocol: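 Disk diffusion per CLSI criteria, read as inhibition zone diameter in mm.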
Background: In agar diffusion tests the substance spreads into inoculated agar from a disc or well.

The test system of assay [2] is Escherichia coli. In words: Antimicrobial activity against Escherichia coli DH5alpha expressing pJDB2 containing Aeromonas caviae A324R metallo-beta-lactamase gene by broth dilution method. The gist of the method: (§1)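 Beta-lactam MICs by standard broth dilution per CLSI criteria. Recombinant DH5alpha(pIP19) carries blaIMP-19 subcloned into pK18, selected on kanamycin 30 µg/ml plus ceftazidime 4 µg/ml. DH5alpha(pJDB2) carries the 35 kb native plasmid extracted by alkaline lysis.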
In general terms: In broth dilution the organism is exposed to a series of concentrations in liquid medium.

The subject of assay [3] is Aeromonas caviae. In words: Antimicrobial activity against Aeromonas caviae A324R expressing metallo-beta-lactamase IMP-19 by broth dilution method. A digest of the protocol: as §1
Assay [4] relates to Escherichia coli. In words: Antimicrobial activity against Escherichia coli DH5alpha expressing pIP19 containing Aeromonas caviae A324R metallo-beta-lactamase blaIMP-19 gene by broth dilution method. The gist of the method:
as §1

In assay [5] the test system is Escherichia coli. Nature of the assay: Antimicrobial activity against Escherichia coli DH5alpha by broth dilution method. A digest of the protocol: as §1

Structures are written as SMILES. Converted amounts (≈) assume the structure as drawn.

`C[C@H]1[C@H](NC(=O)/C(=N\OC(C)(C)C(=O)O)c2csc(N)n2)C(=O)N1S(=O)(=O)O` [AZTREONAM]: in the assay on Aeromonas caviae [1], the “diameter of the inhibition zone (DIZ)” value was 24 mm. For the same compound, the minimal inhibitory concentration (MIC) came to 256 µg/mL (≈ 588 µM) in the assay on Escherichia coli [2], 512 µg/mL (≈ 1180 µM) in the assay on Aeromonas caviae [3] and 256 µg/mL (≈ 588 µM) against Escherichia coli [4].
As to `Cc1nnc(SCC2=C(C(=O)O)N3C(=O)[C@@H](NC(=O)Cn4cnnn4)[C@H]3SC2)s1` [CEFAZOLIN], the MIC against Escherichia coli [2] was 256 µg/mL (≈ 563 µM); against Aeromonas caviae [3], 1020 µg/mL (≈ 2250 µM); against Escherichia coli [4], 256 µg/mL (≈ 563 µM); against Escherichia coli [5], ≤ 1 µg/mL.
With `C[C@@H](O)[C@H]1C(=O)N2C(C(=O)O)=C(S[C@@H]3CN[C@H](C(=O)N(C)C)C3)[C@H](C)[C@H]12` [MEROPENEM], the minimum inhibitory concentration (MIC) is 256 µg/mL (≈ 668 µM) against Escherichia coli [2], 1020 µg/mL (≈ 2670 µM) against Aeromonas caviae [3], 512 µg/mL (≈ 1340 µM) with Escherichia coli [4] and ≤ 1 µg/mL against Escherichia coli [5].
Turning to `C[C@@H](O)[C@H]1C(=O)N2C(C(=O)O)=C(SCCNC=N)C[C@H]12` [IMIPENEM ANHYDROUS], the “diameter of the inhibition zone (DIZ)” value with Aeromonas caviae [1] worked out at 27 mm. Besides, the results for the minimum inhibitory concentration (MIC) with Escherichia coli [2], in the assay with Aeromonas caviae [3] and with Escherichia coli [4] were 0.25 µg/mL (≈ 0.835 µM), 8 µg/mL (≈ 26.7 µM) and 0.25 µg/mL (≈ 0.835 µM), respectively.
As for `CO[C@@]1(NC(=O)Cc2cccs2)C(=O)N2C(C(=O)O)=C(COC(N)=O)CS[C@@H]21` [CEFOXITIN], the MIC stood at 256 µg/mL (≈ 599 µM) in the assay with Escherichia coli [2], 512 µg/mL (≈ 1200 µM) in the assay with Aeromonas caviae [3], 512 µg/mL (≈ 1200 µM) in the assay with Escherichia coli [4] and 2 µg/mL (≈ 4.68 µM) in the assay on Escherichia coli [5].
For `CCN1CCN(C(=O)N[C@@H](C(=O)N[C@@H]2C(=O)N3[C@@H]2SC(C)(C)[C@@H]3C(=O)O)c2ccccc2)C(=O)C1=O` [PIPERACILLIN], the minimum inhibitory concentration (MIC) came to 8 µg/mL (≈ 15.5 µM) with Escherichia coli [2], 256 µg/mL (≈ 495 µM) in the assay on Aeromonas caviae [3], 2 µg/mL (≈ 3.86 µM) with Escherichia coli [4] and 1 µg/mL (≈ 1.93 µM) with Escherichia coli [5].
Take `O=C(O)[C@H]1/C(=C/CO)O[C@@H]2CC(=O)N21` [CLAVULANIC ACID]: the MIC in the assay with Escherichia coli [2] is 4 µg/mL (≈ 20.1 µM); in the assay on Aeromonas caviae [3] it was 16 µg/mL (≈ 80.3 µM); against Escherichia coli [4], 8 µg/mL (≈ 40.2 µM); against Escherichia coli [5] it was 0.5 µg/mL (≈ 2.51 µM).
`CC1(C)S[C@@H]2[C@H](NC(=O)[C@H](C(=O)O)c3ccsc3)C(=O)N2[C@H]1C(=O)O` [TICARCILLIN]: the MIC with Escherichia coli [2] was determined as 512 µg/mL (≈ 1330 µM); in the assay on Aeromonas caviae [3], 2050 µg/mL (≈ 5330 µM); with Escherichia coli [4], 1020 µg/mL (≈ 2660 µM); against Escherichia coli [5] it was 4 µg/mL (≈ 10.4 µM).
On to `C[C@]1(Cn2ccnn2)[C@H](C(=O)O)N2C(=O)C[C@H]2S1(=O)=O` [TAZOBACTAM], for which the MIC in the assay with Escherichia coli [2] was 0.5 µg/mL (≈ 1.67 µM); in the assay on Aeromonas caviae [3] it was 1 µg/mL (≈ 3.33 µM); with Escherichia coli [4], 0.5 µg/mL (≈ 1.67 µM); in the assay on Escherichia coli [5] it was ≤ 0.25 µg/mL.
Regarding `CC(C)(O/N=C(\C(=O)N[C@@H]1C(=O)N2C(C(=O)[O-])=C(C[n+]3ccccc3)CS[C@H]12)c1csc(N)n1)C(=O)O` [CEFTAZIDIME], the minimum inhibitory concentration (MIC) turned out to be 128 µg/mL (≈ 234 µM) in the assay on Escherichia coli [2], 1020 µg/mL (≈ 1870 µM) in the assay on Aeromonas caviae [3], 512 µg/mL (≈ 937 µM) in the assay with Escherichia coli [4] and 4 µg/mL (≈ 7.32 µM) with Escherichia coli [5].
